Data reported in ChEMBL document CHEMBL1150807, “Daucane sesquiterpenes from Ferula hermonis” (J Nat Prod, 2001).
Values after ≈ are worked out from the molar mass of the structure shown. Active and inactive are the calls of the source. The calls are words filed in the database; no cut-off is given here.

Experiments:
[1] = tested on: Candida albicans; assay: Antimicrobial activity against Candida albicans ATCC 90028; format: functional
How it was run: (§1)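 Subcultured organism diluted in its incubation broth for the inoculum. Samples were dissolved in DMSO, serially diluted in normal saline and tested in duplicate, starting at a final 50 µg/mL for pure compounds and 500 µg/mL for extracts. Growth and media-only controls were included. OD630 was read before and after incubation, and IC50/MIC was taken from percent growth versus concentration. MFC/MBC came from 5 µL subcultured onto agar.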

[2] = tested on: Staphylococcus aureus; assay: Antimicrobial activity against methicillin-resistant Staphylococcus aureus ATCC 43300; format: functional, organism-based
How it was run: (§2)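 Broth microdilution in duplicate. Samples are dissolved in DMSO, serially diluted in normal saline, and mixed with inoculum from subcultured organism diluted in its incubation broth. The top final concentration is 50 µg/mL for pure compounds and 500 µg/mL for crude extracts. Controls are tetracycline, growth and media blank. OD630 is read before and after incubation, and percent growth is plotted against concentration to give IC50/MIC. MBC is found by plating 5 µL from each duplicate on agar.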

[3] = tested on: Staphylococcus aureus; assay: Antimicrobial activity against Staphylococcus aureus ATCC 29213; format: functional, organism-based; how it was run: as §2
[4] = tested on: Mycobacterium intracellulare; assay: Antimicrobial activity against Mycobacterium intracellular ATCC 23068; format: functional
How it was run: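 Inoculum was subcultured organism diluted in its incubation broth. Samples were dissolved in DMSO, serially diluted in saline and run in duplicate, with final concentrations starting at 50 µg/mL for pure compounds and 500 µg/mL for extracts. Tetracycline reference, growth and blank controls were included. Plates were inspected visually. MBC came from 5 µL of each well plated on agar.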

[5] = tested on: Pseudomonas aeruginosa; assay: Antimicrobial activity against Pseudomonas aeruginosa ATCC 27853; format: functional; how it was run: as §1
[6] = tested on: Cryptococcus neoformans; assay: Antimicrobial activity against Cryptococcus neoformans ATCC 90113; format: functional; how it was run: as §1
[7] = tested on: Aspergillus fumigatus; assay: Antimicrobial activity against Aspergillus fumigatus ATCC 90906; format: functional
How it was run: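 Growth was removed from a slant into 50 mL YPD broth for the inoculum. DMSO-dissolved samples were serially diluted in saline and run in duplicate, starting at a final 50 µg/mL for pure compounds and 500 µg/mL for extracts. Amphotericin B reference, growth and blank controls were included. Endpoints were read visually. MFC came from 5 µL of each duplicate transferred to agar.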

Row | Structure (SMILES) | Activity [1] | Activity [2] | Activity [3] | Activity [4] | Activity [5] | Activity [6] | Activity [7] | MIC [1] [µg/mL] | IC50 [2] [µg/mL] | IC50 [3] [µg/mL] | MIC [4] [µg/mL] | MIC [5] [µg/mL] | MIC [6] [µg/mL] | MIC [7] [µg/mL]
1 | CC1=CC[C@@]2(C)CC[C@@](O)(C(C)C)[C@@H]2[C@@H](O)C1 | inactive | inactive | inactive | inactive | inactive | inactive | inactive | – | – | – | – | – | – | –
2 | CC(C)[C@]1(O)CC[C@]2(C)C[C@@H]3O[C@]3(C)C[C@H](O)[C@H]21 | inactive | inactive | inactive | inactive | inactive | inactive | inactive | – | – | – | – | – | – | –
3 | COc1cc(C(=O)OCC2=CC[C@@]3(C)CCC(C(C)C)=C3CC2)ccc1O | inactive | inactive | inactive | inactive | inactive | inactive | inactive | – | – | – | – | – | – | –
4 | CC1=CC[C@@]2(C)CC[C@@](O)(C(C)C)[C@@H]2[C@@H](OC(=O)c2ccccc2)C1 | inactive | inactive | inactive | inactive | inactive | inactive | inactive | – | – | – | – | – | – | –
5 | CC(C)C1=C2CCC(COC(=O)c3ccc(O)cc3)=CC[C@@]2(C)CC1 | – | – | – | – | – | – | – | 6.25 (≈ 18.4 µM) | 2 (≈ 5.87 µM) | 1.5 (≈ 4.41 µM) | 6.25 (≈ 18.4 µM) | 6.25 (≈ 18.4 µM) | 6.25 (≈ 18.4 µM) | 6.25 (≈ 18.4 µM)
